Measured values from ChEMBL document CHEMBL1157636, “Novel C-aryl glucoside SGLT2 inhibitors as potential antidiabetic agents: 1,3,4-Thiadiazolylmethylphenyl glucoside congeners” (Bioorg Med Chem, 2010).
pIC50: −log10 of the molar value.

Key:
[1] = biological target: T1, Sodium/glucose cotransporter 2 (Homo sapiens, UniProt P31639); experiment: Inhibition of human recombinant SGLT2 expressed in CHO cells by liquid scintillation counting; assay type: cell-based
T1 sequence (P31639 whole entry): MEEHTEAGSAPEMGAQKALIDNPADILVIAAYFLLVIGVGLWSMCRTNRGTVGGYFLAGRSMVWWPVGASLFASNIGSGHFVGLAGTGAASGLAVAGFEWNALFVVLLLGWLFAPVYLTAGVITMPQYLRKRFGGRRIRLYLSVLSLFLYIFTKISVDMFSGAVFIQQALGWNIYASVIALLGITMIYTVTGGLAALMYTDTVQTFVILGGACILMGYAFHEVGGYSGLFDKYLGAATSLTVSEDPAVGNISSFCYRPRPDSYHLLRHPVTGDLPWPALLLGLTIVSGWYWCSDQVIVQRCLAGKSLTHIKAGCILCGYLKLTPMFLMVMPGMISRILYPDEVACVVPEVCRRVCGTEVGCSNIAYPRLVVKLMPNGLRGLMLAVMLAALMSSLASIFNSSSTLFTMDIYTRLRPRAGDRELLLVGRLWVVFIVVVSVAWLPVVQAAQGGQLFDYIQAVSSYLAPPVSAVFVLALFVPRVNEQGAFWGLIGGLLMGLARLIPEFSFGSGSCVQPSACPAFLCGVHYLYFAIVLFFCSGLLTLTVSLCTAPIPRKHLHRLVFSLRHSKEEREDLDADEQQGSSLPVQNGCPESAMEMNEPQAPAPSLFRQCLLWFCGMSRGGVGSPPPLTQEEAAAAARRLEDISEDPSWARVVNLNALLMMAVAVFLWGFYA
How it was run: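 hSGLT2 cloned from human kidney cDNA; stable clones selected by G418 resistance. Preincubated 10 min at 37 °C in sodium-free choline buffer pH 7.4. Then 2 h at 37 °C in Na⁺ uptake buffer with 1 mM unlabeled AMG plus ¹⁴C-AMG and inhibitor or DMSO. Washed, radioactivity counted; IC50 by nonlinear regression.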

Rattus norvegicus [2] = experiment: Effect on urinary glucose excretion in normal fasted Sprague-Dawley rat at 10 mg/kg, po subsequently co-treated with glucose measured up to 24 hrs relative to untreated control; settings: in vivo
[3] = Cmax in Sprague-Dawley rat at 5 mg/kg, po; assay type: ADME, organism-based; parameters: dose 5 mg/kg, route oral; settings: in vivo
[4] = Oral bioavailability in Sprague-Dawley rat at 5 mg/kg; assay type: ADME, organism-based; settings: in vivo
[5] = Elimination half life in Sprague-Dawley rat at 5 mg/kg, po; assay type: ADME, organism-based; parameters: dose 5 mg/kg, route oral; settings: in vivo, read-out: beta t1/2 (converted)
Rattus norvegicus [6] = experiment: Effect on urine volume in normal fasted Sprague-Dawley rat at 10 mg/kg, po subsequently co-treated with glucose measured up to 24 hrs relative to untreated control; assay type: ADME, organism-based; parameters: dose 10 mg/kg, route oral; settings: in vivo
How it was run: (§1)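 Overnight-fasted male SD rats placed in metabolism cages for 24 h baseline urine, then randomized and given single oral drug or vehicle followed by oral 50% aqueous glucose (2 g/kg). Urine collected 24 h, re-fed 1 h after glucose challenge. Urine volume measured and glucose determined enzymatically. Values normalized per 200 g body weight; means ± S.E.M., ANOVA with Dunnett's test.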

[7] = Tmax in Sprague-Dawley rat at 5 mg/kg, po; assay type: ADME, organism-based; parameters: dose 5 mg/kg, route oral; settings: in vivo
Rattus norvegicus [8] = experiment: Effect on urinary glucose excretion in normal fasted Sprague-Dawley rat at 10 mg/kg, po subsequently co-treated with glucose measured up to 24 hrs relative to untreated control; assay type: ADME, organism-based, Urine; parameters: dose 10 mg/kg, route oral; settings: in vivo; how it was run: as §1
Mus musculus = experiment: Antidiabetic activity in db/db mouse assessed as reduction in blood glucose level at 10 mg/kg, po after 4 hrs relative to untreated control; assay type: functional; parameters: scale not given: the % may be the effect or the level left
How it was run: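 Diabetic db/db mice (n = 4 per group), randomized by weight and given single oral dose of vehicle or drug. Reduction versus vehicle controls at 4 h; means ± S.E.M., one-way ANOVA with Dunnett's test.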

Row | SMILES | pIC50 [1] | also measured
1 | CC(C)(C)c1nnc(Cc2cccc(C3O[C@H](CO)[C@@H](O)[C@H](O)[C@H]3O)c2)s1 (some centres not stated) | < 5.00 | –
2 | CCCc1nnc(Cc2cccc([C@@H]3O[C@H](CO)[C@@H](O)[C@H](O)[C@H]3O)c2)s1 | 5.16 | –
3 | CC(C)(c1ccc(Cl)cc1)c1nnc(Cc2cc(C3O[C@H](CO)[C@@H](O)[C@H](O)[C@H]3O)ccc2Cl)s1 (some centres not stated) | < 5.00 | –
4 | Cc1noc(C)c1-c1nnc(Cc2cc([C@@H]3O[C@H](CO)[C@@H](O)[C@H](O)[C@H]3O)ccc2Cl)s1 | < 5.00 | –
5 | OC[C@H]1O[C@@H](c2ccc(Cl)c(Cc3nnc(-c4ccco4)s3)c2)[C@H](O)[C@@H](O)[C@@H]1O | – | fold change (FC) (Rattus norvegicus [2]): 100; Cmax [3]: 50 ng/mL; bioavailability [4]: 7.7%; half-life [5]: 51.6 min; fold change (FC) (Rattus norvegicus [6]): 1.4; Tmax [7]: 19.8 min; fold change (FC) (Rattus norvegicus [8]): 100; Activity (Mus musculus): 72.8%
6 | CCc1noc(C)c1-c1nnc(Cc2cc([C@@H]3O[C@H](CO)[C@@H](O)[C@H](O)[C@H]3O)ccc2Cl)s1 | < 5.00 | –

Further compounds by rising pIC50 [1], results first:

Row | pIC50 [1] | SMILES | also measured
7 | 5.48 | Cn1nc(-c2nnc(Cc3cc([C@@H]4O[C@H](CO)[C@@H](O)[C@H](O)[C@H]4O)ccc3Cl)s2)c2ccccc21 | –
8 | 5.62 | OC[C@H]1OC(c2ccc(Cl)c(Cc3nnc(Cc4ccc(Cl)cc4)s3)c2)[C@H](O)[C@@H](O)[C@@H]1O (some centres not stated) | –
9 | 7.14 | OC[C@H]1O[C@@H](c2ccc(Cl)c(Cc3nnc(-c4csc(-c5ccncc5)n4)s3)c2)[C@H](O)[C@@H](O)[C@@H]1O | –
10 | 8.20 | COc1ccc(Cc2ccccc2O[C@@H]2O[C@H](CO)[C@@H](O)[C@H](O)[C@H]2O)cc1 [SERGLIFLOZIN A] | –
